In all, about 330,000 compounds went through this assay and about 2,400 (0.73%) were called active. The calls were made as follows: active = inhibition of at least 40% at 20 µM; inactive = the rest. Shown is part of a subset that was picked to be rich in actives.
What follows are compounds tested against Apoptotic protease-activating factor 1 (Homo sapiens) (UniProt O14727) (assay: inhibitors of human Apaf-1 apoptosome, primary screen, biochemical, DEVD-Rh110 fluorescence, uHTS (AID 489030;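 also: plate controls were DMSO wells for no effect and DEVD-CHO caspase inhibitor wells for full effect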)). Details: reconstituted apoptosome caspase-3 activity, at 20 µM, stronger effect = higher value.
Apoptotic protease-activating factor 1 (Homo sapiens), sequence (O14727 whole entry, looked up): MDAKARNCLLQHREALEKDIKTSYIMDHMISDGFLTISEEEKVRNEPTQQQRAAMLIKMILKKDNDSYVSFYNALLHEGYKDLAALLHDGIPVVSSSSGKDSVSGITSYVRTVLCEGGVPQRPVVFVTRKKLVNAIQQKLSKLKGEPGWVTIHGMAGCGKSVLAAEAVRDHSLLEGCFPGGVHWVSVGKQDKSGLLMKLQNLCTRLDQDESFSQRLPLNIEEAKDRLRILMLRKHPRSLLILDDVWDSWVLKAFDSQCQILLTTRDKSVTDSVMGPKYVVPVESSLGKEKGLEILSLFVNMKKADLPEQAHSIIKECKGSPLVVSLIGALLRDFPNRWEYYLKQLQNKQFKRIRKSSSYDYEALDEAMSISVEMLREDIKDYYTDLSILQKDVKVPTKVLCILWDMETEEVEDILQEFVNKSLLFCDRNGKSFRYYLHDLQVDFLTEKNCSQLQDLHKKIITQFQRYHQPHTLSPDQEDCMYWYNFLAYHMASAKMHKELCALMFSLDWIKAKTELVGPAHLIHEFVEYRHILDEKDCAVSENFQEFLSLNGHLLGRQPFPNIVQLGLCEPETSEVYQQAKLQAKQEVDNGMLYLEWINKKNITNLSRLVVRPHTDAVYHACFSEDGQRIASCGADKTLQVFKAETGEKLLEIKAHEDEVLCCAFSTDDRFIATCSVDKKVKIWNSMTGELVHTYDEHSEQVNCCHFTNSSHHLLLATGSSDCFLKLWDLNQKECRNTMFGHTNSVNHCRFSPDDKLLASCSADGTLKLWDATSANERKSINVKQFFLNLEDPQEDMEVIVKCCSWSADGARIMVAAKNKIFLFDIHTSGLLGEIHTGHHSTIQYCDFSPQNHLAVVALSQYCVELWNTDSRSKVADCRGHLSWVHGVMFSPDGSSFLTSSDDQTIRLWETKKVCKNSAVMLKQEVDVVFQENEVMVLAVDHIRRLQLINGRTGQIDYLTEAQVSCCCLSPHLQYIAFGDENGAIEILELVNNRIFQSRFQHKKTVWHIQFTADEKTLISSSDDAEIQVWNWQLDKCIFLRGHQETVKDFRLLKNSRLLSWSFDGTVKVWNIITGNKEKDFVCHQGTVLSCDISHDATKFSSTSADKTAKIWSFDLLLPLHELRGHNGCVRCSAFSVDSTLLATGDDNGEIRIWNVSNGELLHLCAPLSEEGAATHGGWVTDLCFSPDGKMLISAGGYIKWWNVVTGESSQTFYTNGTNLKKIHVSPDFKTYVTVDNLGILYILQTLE
Procedure, shortened: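 Medium: Hepes buffer, pH 7.5 / System: biochemical Apaf-1 apoptosome reconstitution / Measured by: Rh110 fluorescence, excitation 480 nm, emission 540 nm / Times: compound with Apaf-1, dATP, procaspase-3 30 min, then 50 min reaction, room temperature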

SMILES	inhibition
CCOC(=O)c1c(N)n(CCN2CCOCC2)c2nc3ccccc3nc12	-3.48% (inactive)
CCOC(=O)C(O)(c1ccc(NC(=O)c2ccco2)c(OC)c1)C(F)(F)F (stereo not given)	5.81% (inactive)
CCOc1ccc(CN(CCCl)CCCl)cc1C(=O)OC	-1.62% (inactive)
CC(=O)NC(=O)NC(C)Cc1ccccc1 (stereo not given)	-10.3% (inactive)
CNC(=O)N(C)c1nnc(C(C)(C)C)s1	-10.6% (inactive)
COC(=O)C1=C(c2c(C)noc2C)C[C@@H]2CC[C@H]1N2C(=O)NCc1ccc2c(c1)OCO2	1.57% (inactive)
CC/C(=N\NC(=O)c1ccccc1O)c1c(O)n(Cc2ccccc2)c(=O)[nH]c1=O	-8.27% (inactive)
COC(=O)CN1C(=O)C2(C(C(=O)OC)=C(N)Oc3ccccc32)C2=C1CC(C)(C)CC2=O (stereo not given)	-21% (inactive)
CN(C)C(=O)Oc1ccc(NC(=O)N2CCOCC2)cc1	-15% (inactive)
CC(=C1C(=O)c2ccccc2C1=O)N1CCN(CCN=Cc2c(O)n(C)c(=O)n(C)c2=O)CC1	1.31% (inactive)
COC(=O)C1=C(c2ccccc2)C[C@@H]2CC[C@H]1N2C(=O)NCc1ccco1	3.27% (inactive)
CN(C)/C=C(\C=[N+](C)C)c1[nH]ncc1[N+](=O)[O-]	-1.23% (inactive)
CCc1nc2ccccc2c(=O)n1-c1cccc(OC)c1	-11.3% (inactive)
Cc1cccc(-n2c(O)c(/C=N/N3CCOCC3)c(=O)[nH]c2=S)c1	3.6% (inactive)
CCCCn1c(=O)c(C(=O)Nc2ccccc2Cl)c(O)c2ccccc21	-6.34% (inactive)
CC(Cc1ccccc1)NC=O (stereo not given)	5.78% (inactive)
O=C(Cc1ccc(Cl)cc1)NCCN1CCN(C(=O)Cc2ccc(Cl)cc2)CC1	-6.49% (inactive)
CNCC(O)c1cc(F)c(OCc2ccccc2)c(OCc2ccccc2)c1F (stereo not given)	45.9% (active)
c1ccc2sc(N3CCNCC3)nc2c1	-11.3% (inactive)
CC(Cc1ccccc1)NCCC(c1ccccc1)c1ccccc1 (stereo not given)	41.5% (active)
Cn1c(O)c(C=NCCN2CCNCC2)c(=O)n(C)c1=O	6.24% (inactive)
CCOC(=O)c1c(N)n(Cc2ccccc2)c2nc3ccccc3nc12	79.9% (active)
CCCCCn1c(=O)c(C(=O)Nc2c(C)n(C)n(-c3ccccc3)c2=O)c(O)c2ccccc21	46.4% (active)
CCCCCCCCCCCCn1ccc(=N)cc1	43.9% (active)
CC(C)c1c(CN(C)C(C)Cc2ccccc2)n(C)n(-c2ccccc2)c1=O (stereo not given)	9.08% (inactive)
COC(=O)C1=C(c2ccc(F)cc2F)C[C@@H]2CC[C@H]1N2C(=O)NC1CC1	3.15% (inactive)
CCCCCn1c(=O)c(C(=O)NCc2ccccc2)c(O)c2ccccc21	-34.9% (inactive)
C=CCN1C(=O)NC(=O)/C(=C/c2ccc(OCC(=O)Nc3ccc(C)cc3)cc2)C1=O	8.4% (inactive)
CCCn1c(C(=O)c2ccccc2OC)nc2ccccc21	6.27% (inactive)
COc1cc(Cn2c(N)c(C(=O)NCc3ccco3)c3nc4ccccc4nc32)cc(OC)c1OC	96.1% (active)
